Experimental data: ChEMBL document CHEMBL3286213, “Exploration of the dihydropyrimidine scaffold for the development of new potential anti-inflammatory agents blocking prostaglandin E₂ synthase-1 enzyme (mPGES-1)” (Eur J Med Chem, 2014)
Calls of active or inactive are those of the source. The calls are words filed in the database; no cut-off is given here.

Tests used:
[1] = biological target: T1, Prostaglandin E synthase (Homo sapiens) (UniProt O14684); experiment: Inhibition of mPGES-1 in interleukin-1 beta-stimulated human A549 cell microsomes assessed as reduction in PGE2 production using PGH2 as substrate at <10 uM treated for 15 mins prior to substrate addition measured after 1 min by RP-HPLC analysis
T1 sequence (whole entry): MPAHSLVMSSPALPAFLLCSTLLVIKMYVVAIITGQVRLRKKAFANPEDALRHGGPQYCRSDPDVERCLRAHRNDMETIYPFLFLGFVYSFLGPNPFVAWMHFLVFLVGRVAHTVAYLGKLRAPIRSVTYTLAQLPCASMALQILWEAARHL
Summary of the method: (§1)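 Diluted in 0.1 M potassium phosphate pH 7.4 with 2.5 mM GSH. Compound or vehicle 15 min at 4 °C, then PGH2 added, 1 min. Stopped with FeCl2/citric acid plus 11β-PGE2 internal standard. PGE2 by SPE and RP-HPLC. Mean ± SE.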

[2] = Retention time of the compound by RP-HPLC analysis; assay type: physicochemical
Summary of the method: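 RP-HPLC with eluent A 0.1% TFA in water and eluent B 0.1% TFA in CH3CN, detection at 280 nm.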

Prostaglandin E synthase = biological target: T2, Prostaglandin E synthase (Homo sapiens, UniProt O14684); experiment: Inhibition of mPGES-1 in interleukin-1 beta-stimulated human A549 cell microsomes assessed as reduction in PGE2 production using PGH2 as substrate treated for 15 mins prior to substrate addition measured after 1 min by RP-HPLC analysis; summary of the method: as §1
T2 sequence (O14684 whole entry): T1 sequence (whole entry)

[3] = biological target: T1, Prostaglandin E synthase (Homo sapiens); experiment: Inhibition of mPGES-1 in interleukin-1 beta-stimulated human A549 cell microsomes assessed as reduction in PGE2 production using PGH2 as substrate at 10 uM treated for 15 mins prior to substrate addition measured after 1 min by RP-HPLC analysis; summary of the method: as §1

Compound | inhibition [1] | Retention_time [2] | IC50 (Prostaglandin E synthase) | inhibition [3]
CCOC(=O)C1=C(C)N(C)C(=O)NC1c1ccc(-c2cccc(C(F)(F)F)c2)o1 (configuration not stated) | inactive | 26.7 min | – | –
CCOC(=O)C1=C(C(=O)c2ccc(OC)cc2)[C@H](c2ccc(-c3cccc(C(F)(F)F)c3)o2)NC(=O)N1 | – | 34.2 min | 4.16 µM | –
CCOC(=O)C1=C(C(=O)c2ccc(OC)cc2)[C@H](c2ccc(-c3cccc(C(F)(F)F)c3)o2)NC(=O)N1C | – | 30.3 min | 7.56 µM | –
CCOC(=O)C1=C(C(=O)c2ccc(OC)cc2)C(c2cccc(OCC)c2)NC(=O)N1 (configuration not stated) | inactive | 22.9 min | – | –
CCOC(=O)C1=C(C(=O)c2ccc(OC)cc2)C(c2cccc(C=O)c2)NC(=O)N1 (configuration not stated) | inactive | 24.7 min | – | –

Next, values leading:

inhibition [1] | Retention_time [2] | IC50 (Prostaglandin E synthase) | inhibition [3] | Compound
inactive | 20.8 min | – | – | CCOC(=O)C1=C(C(=O)c2ccc(OC)cc2)[C@H](c2cccc(-c3ccc(C#N)cc3)n2)NC(=O)N1
– | 32.3 min | > 30 µM | 37% | CCOC(=O)C1=C(C(=O)c2ccc(OC)cc2)C(c2ccc(-c3cccc(C(F)(F)F)c3)o2)NC(=S)N1 (configuration not stated)
inactive | 26.4 min | – | – | CCOC(=O)C1=C(C(=O)c2ccc(OC)cc2)[C@H](c2coc3c(Br)cc(Br)cc3c2=O)NC(=O)N1
